AF4-AF9 inh = inhibitors of human MLL-AF4/AF9 interaction; P42568; AlphaScreen, biotin-AF4 peptide binding to FLAG-AF9; inhibition, % at 10 µM; 350,000 compounds, 0.47% hits; AID 651704;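 active = every replicate reaching a set inhibition limit, whatever the replicate mean, cut at about 25% in these data; inconclusive = mean inhibition reaches that limit but some replicates miss it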;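 also: 0% = plate neutral control median and 100% = total signal loss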
FN deposition inh = fibronectin deposition inhibition; AH1F fibroblasts, Alexa488-fibronectin deposition fluorescence, overnight; inhibition, % at 12.6 µM; 350,000 compounds, 0.086% hits; AID 743247;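 active = mean inhibition across replicates of 30% or more, regardless of how many single replicates reach that level; inconclusive = mean under 30% yet at least half of replicates reach 30%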;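 also: positive control wells lacked labelled fibronectin entirely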
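Material: AH1F fibroblasts assembling fluorescent fibronectin matrix; amount: 10000 AH1F cells/well; medium: DMEM, 2% serum; reagent: Alexa488-fibronectin, 24 nM final in well; dosing: single compound dose, delivered by pin transfer; incubation: 1 h adhesion, overnight exposure; detection: fluorescence after three HBSS washes, excitation 485 nm, emission 525 nm; measure: fibronectin deposition inhibition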
NSD2 HMT inh = NSD2 (human) methyltransferase inhibition | O96028 | NSD2 peptide methylation, AlphaScreen, 120 min | inhibition, % at 12.5 µM | 310,000 compounds, 0.54% hits | AID 743445; in the data active = inhibition above about 50%
RAD54 branch = inhibitors of human RAD54 branch migration. Q92698. RAD54 Holliday junction branch migration, FAM/BHQ fluorescence. inhibition, % at 10.4 µM. 360,000 compounds, 0.14% hits;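 active = mean normalized replicate activity at least 40 and at least half of replicates scoring 40 or more; inconclusive = only one of the two criteria met; inactive = mean below 40 and under half of replicates reaching 40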;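 also: 0% = median of neutral control wells and 100% = median of positive control wells; inhibitors cause a drop in the FAM fluorescence signal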
Target sequence (Q92698 whole entry, looked up): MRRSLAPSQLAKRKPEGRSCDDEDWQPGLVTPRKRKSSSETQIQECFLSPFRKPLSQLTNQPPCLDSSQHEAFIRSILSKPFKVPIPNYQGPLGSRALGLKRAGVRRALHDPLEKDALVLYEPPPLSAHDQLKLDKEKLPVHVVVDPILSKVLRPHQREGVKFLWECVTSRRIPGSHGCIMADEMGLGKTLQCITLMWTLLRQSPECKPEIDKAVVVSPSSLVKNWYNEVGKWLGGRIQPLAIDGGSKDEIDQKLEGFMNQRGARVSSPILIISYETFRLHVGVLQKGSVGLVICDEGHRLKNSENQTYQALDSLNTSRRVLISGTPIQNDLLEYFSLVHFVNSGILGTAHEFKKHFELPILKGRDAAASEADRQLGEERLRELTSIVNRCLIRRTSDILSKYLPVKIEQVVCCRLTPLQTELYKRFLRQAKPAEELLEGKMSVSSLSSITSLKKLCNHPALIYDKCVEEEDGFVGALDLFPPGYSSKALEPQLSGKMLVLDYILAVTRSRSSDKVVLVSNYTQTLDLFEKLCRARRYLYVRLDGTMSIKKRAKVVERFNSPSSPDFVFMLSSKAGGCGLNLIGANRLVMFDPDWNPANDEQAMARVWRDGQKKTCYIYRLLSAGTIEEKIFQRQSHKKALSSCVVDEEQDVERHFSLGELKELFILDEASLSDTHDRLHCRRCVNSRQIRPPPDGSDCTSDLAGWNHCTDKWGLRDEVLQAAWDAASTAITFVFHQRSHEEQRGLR
RAD52 anneal inh = RAD52 (human) annealing inhibition | recombinant RAD52 DNA annealing, FRET fluorescence | 360,000 compounds, 0.46% hits | P43351 | AID 651710 | inhibition, % at 18.7 µM;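 active = every replicate showing at least 50% inhibition; inconclusive = mean inhibition at least 50% but not in every replicate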
Glyco luc inh = N-linked glycosylation inhibition; 360,000 compounds, 0.23% hits; AID 588692; D54 ERlucT glycosylation luciferase reporter, 24 h; percent of 100 nM tunicamycin response; reporter increase, % at 12.5 µM;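 active = mean luciferase reporter signal, scaled so untreated is 0 and the glycosylation-blocking control 100, at or above a set limit in every replicate; inconclusive = mean reaches the limit but not every replicate does; inactive = mean below the limit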;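 also: luciferase carries N-glycosylation sites so blocking glycosylation raises the light; 0% = median of neutral control wells and 100% = median of 100 nM tunicamycin wells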
Alpha interfer = AlphaScreen signal interference counter-screen hit. AC50, µM (highest dose often 12 µM), for inactives: at the highest dose activity change, negative = inhibition. signal luminescence. 530 compounds, 45% hits. shares compounds with AF4-AF9 inh; cut-off not given, nearly all actives have AC50 up to about 14 µM
Starred values were filed as active, the others as inactive; ? = inconclusive; / = no result given; ! = not confirmed by another sample. Only some compounds are listed: those with a hit (about 1.2% of all), similar ones and a draw of the others.

SMILES	AF4-AF9 inh	FN deposition inh	NSD2 HMT inh	RAD54 branch	RAD52 anneal inh	Glyco luc inh	Alpha interfer
COc1cc(NCc2ccccc2)c2ncn(C(C)C)c2c1	-6	6	/	-1	-20	-1	/
CC(=O)Nc1ccc(NC(=O)c2nc(S(=O)(=O)Cc3cccc(C)c3)ncc2Cl)cc1	-3	18	-5	0	-13	2	/
CC#CCN1c2ccccc2[C@]23C[C@@H](C(=O)OC)N(C(=O)c4ccco4)C2=NC(C(=O)OC)=C(C(=O)OC)[C@H]13	2	-17	/	-6	-47	16	/
CN(C)C(=O)c1ccc(-c2ccc(C3[C@@H]4CN(S(=O)(=O)c5ccc(F)cc5)C[C@H]3N4)cc2)cc1 (some centres undefined)	-4	5	/	/	5	/	/
Cc1ccc(NS(=O)(=O)c2ccc3c(c2)n(C)c(=O)n3C)cc1C	-1	3	11	4	1	8	/
O=C(C[C@H]1C[C@H]2c3cc(NC(=O)c4ccc5c(c4)OCO5)ccc3O[C@H]2[C@@H](CO)O1)NCc1cccnc1	-6	/	/	-6	7	/	/
CCCOc1ccc(F)cc1-c1cc(C(=O)Nc2ccc(OC)c(OC)c2)[nH]n1	1	-23	1	8	-8	-2	/
COc1ccc(NC(=O)Nc2ccc3c(c2)C(=O)N([C@H](C)CO)C[C@@H](C)[C@H](CN(C)C(=O)CCCN(C)C)OCCCC[C@@H](C)O3)cc1	12	/	/	9	37	/	/
Cc1csc(Nc2ccccc2)[n+]1-c1ccccc1	28*	3	13	/	-2	-1	-35%
CCCNC(=O)N1CC2(CCN(Cc3cccc(F)c3)CC2)c2c([nH]c3cc(OC)ccc23)[C@H]1CO	15	/	/	/	-4	/	/
CC1(C)CNc2cc(N)ccc2S1	63*	-5	/	/	-1	-2	2.3µM*
COC(=O)/C(C#N)=C/c1c(N2CCN(Cc3ccc4c(c3)OCO4)CC2)nc2c(C)cccn2c1=O	2	-3	-1	/	-9	2	/
CNC[C@H](Cc1ccccc1)NC[C@@H](Cc1cccc2ccccc12)NCCc1ccc(C)cc1	45*	5	/	25	39	-4	-24%
O=C(CN1CCOCC1)N[C@@H]1CC[C@H](CCNC(=O)Nc2cc(F)ccc2F)O[C@@H]1CO	0	4	/	-8	0	/	/
C[C@@H]1CN([C@@H](C)CO)C(=O)Cc2cc(N(C)C)ccc2O[C@H]1CN(C)Cc1ccc(Cl)c(Cl)c1	48*	1	/	3	31	/	12µM*
COc1ccc(N2CCN(C(=O)C3CCCN(S(=O)(=O)c4c(C)noc4C)C3)CC2)cc1 (centres undefined)	28*	-3	1	11	-7	-2	-5%
CN1CCN(C(c2ccc(Cl)cc2)c2cc(Cl)c3cccnc3c2O)CC1 (centres undefined)	85*	-2	1	-6	11	33*	2.2µM*
CCOC(=O)c1ccc(N=NN(C)C)cc1	1	-5	-5	/	-5	0	/
CCN1CCN(Cc2ccc(NC(=O)c3cc(NC(=O)c4nccnc4N)cc(OC)c3)cc2C(F)(F)F)CC1	?	-5	/	11	39	-8	-22%
CCOC(=O)/C(C#N)=C/c1c(N2CCN(Cc3ccc4c(c3)OCO4)CC2)nc2c(C)cccn2c1=O	39*	3	-4	-2	-28	-1	-7%
COc1ccccc1N(C(C)=O)C1=C(Cl)C(=O)c2ccccc2C1=O	28*	42*	37	4	-5	3	4.4µM*
c1ccc(Nc2nc(NCC3CCCO3)c3ccccc3n2)cc1 (centres undefined)	6	/	-10	24	7	-4	/
Cc1nn(C)cc1NC(=O)C[C@@H]1CC[C@@H]2[C@@H](COc3ccc(NC(=O)Nc4cccc(Cl)c4)cc3C(=O)N2C)O1	2	18	/	4	-12	/	/
CCC(=O)N1[C@H](CO)[C@H](c2ccc(-c3ccc(F)cc3)cc2)[C@H]1CNC(C)=O	/	-17	/	10	/	/	/
C[C@@H]1NC(=O)N[C@@H]1CCCCCC(=O)O	90*	-11	/	14	-10	1	1.1µM*
O=C(CNCc1ccco1)Nc1ccc(N2CCCCCC2)cc1	29*	8	18	/	-2	0	-37%
